What was measured:
[1] = biological target: T1, 2-Hydroxyacid oxidase 1 (Mus musculus) (UniProt Q9WU19); assay: Inhibition of glycolate oxidase in C57BL/6 Agxt1-/- mouse hepatocytes using glycolate as substrate assessed as relative oxalate level at 10 uM after 24 hrs; assay type: cell-based
T1 sequence (whole entry): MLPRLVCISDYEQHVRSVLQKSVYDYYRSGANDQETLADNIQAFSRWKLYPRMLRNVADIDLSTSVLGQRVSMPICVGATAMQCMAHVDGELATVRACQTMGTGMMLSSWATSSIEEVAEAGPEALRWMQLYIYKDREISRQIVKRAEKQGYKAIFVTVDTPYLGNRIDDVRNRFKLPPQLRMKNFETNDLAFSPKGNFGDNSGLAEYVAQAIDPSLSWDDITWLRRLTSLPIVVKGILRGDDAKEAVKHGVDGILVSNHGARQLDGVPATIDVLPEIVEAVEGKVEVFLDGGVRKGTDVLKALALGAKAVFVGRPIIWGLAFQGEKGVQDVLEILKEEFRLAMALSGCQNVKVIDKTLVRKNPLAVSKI
Outline: (§1)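 Primary Agxt1-/- mouse hepatocytes in 6-well plates, serum-free Williams E with 5 mM glycolate, treated with 10 µM compound. Excreted oxalate measured 24 h later by oxalate oxidase–HRP colorimetric kit (595 nm) and expressed relative to untreated control. Mean ± SD, n = 3, one-way ANOVA.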

[2] = biological target: T1, 2-Hydroxyacid oxidase 1 (Mus musculus); assay: Inhibition of mouse recombinant glycolate oxidase expressed in Escherichia coli at 25 uM using glycolate as substrate after 1 min by sulfonated DCIP dye-based assay relative to control
2-Hydroxyacid oxidase 1 [3] = biological target: T2, 2-Hydroxyacid oxidase 1 (Mus musculus, UniProt Q9WU19); assay: Inhibition of mouse recombinant glycolate oxidase expressed in Escherichia coli using glycolate as substrate by sulfonated DCIP dye-based assay
T2 sequence (Q9WU19 whole entry): T1 sequence (whole entry)
Outline: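 Purified recombinant mGO (10 µL at 0.1 µg/µL) with saturating glycolate (22.2 mM) in 50 mM potassium phosphate pH 7. Compound at 0.2 µM–0.2 mM; H2O2 detected by HRP-coupled sulfonated DCIP/4-aminoantipyrine dye at 515 nm. IC50 from nonlinear dose-response fitting.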

[4] = biological target: T1, 2-Hydroxyacid oxidase 1 (Mus musculus); assay: Inhibition of glycolate oxidase in C57BL/6 Agxt1-/- mouse hepatocytes using glycolate as substrate assessed as reduction in oxalate production at 10 uM after 24 hrs; assay type: cell-based; outline: as §1
2-Hydroxyacid oxidase 1 [5] = biological target: T2, 2-Hydroxyacid oxidase 1; assay: Inhibition of mouse N-terminal His-tagged glycolate oxidase expressed in BL21(DE3) Escherichia coli using glycolate as substrate by Cornish-Bowden plot analysis
Outline: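 Recombinant mouse GO came from E. coli carrying a pET15b Hao1 vector and was purified by affinity chromatography. Glycolate oxidation was run in 50 mM potassium phosphate pH 7. H2O2 was coupled through HRP with sulfonated DCIP/4-aminoantipyrine and read at 515 nm. Inhibitor and substrate concentrations were varied at constant enzyme, and Ki was taken from the line intersection in Cornish-Bowden and Dixon plots.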

2-Hydroxyacid oxidase 1 [6] = biological target: T2, 2-Hydroxyacid oxidase 1; assay: Inhibition of glycolate oxidase in mouse Agxt1-/- hepatocytes using glycolate as substrate assessed as reduction in oxalate production after 48 hrs by sulfonated-DCIP dye-based assay; assay type: cell-based
Mus musculus = assay: Reduction in urine oxalate levels in Agxt1-/- mouse model at 110 mg/kg administered via oral gavage measured after 24 hrs post treatment for 11 days relative to control; assay type: functional; parameters: scale not given: the % may be the effect or the level left
2-Hydroxyacid oxidase 1 [7] = biological target: T2, 2-Hydroxyacid oxidase 1; assay: Inhibition of glycolate oxidase in mouse Agxt1-/- hepatocytes using glycolate as substrate assessed as reduction in oxalate production after 24 hrs by sulfonated-DCIP dye-based assay; assay type: cell-based
[8] = biological target: T1, 2-Hydroxyacid oxidase 1 (Mus musculus); assay: Inhibition of glycolate oxidase in C57BL/6 Agxt1-/- mouse hepatocytes using glycolate as substrate assessed as relative oxalate level at 12.5 uM after 24 hrs; assay type: cell-based
Outline: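 Primary hepatocytes were isolated from male C57BL/6 Agxt1-/- mouse liver by in situ collagenase perfusion. They were plated at 3.0x10^5 cells/well in supplemented Williams E with 5% FBS, then switched after 5 h to serum-free medium and treated in the presence of 5 mM glycolate. Medium was collected at 24 h, or 48 and 72 h for dose-response. Oxalate was read by oxalate oxidase/HRP (MBTH/DMAB) at 595 nm relative to control.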

2-Hydroxyacid oxidase 1 [9] = biological target: T2, 2-Hydroxyacid oxidase 1; assay: Inhibition of glycolate oxidase in mouse Agxt1-/- hepatocytes using glycolate as substrate assessed as reduction in oxalate production after 72 hrs by sulfonated-DCIP dye-based assay; assay type: cell-based

| SMILES | fold change (FC) [1] | inhibition [2] | IC50 (2-Hydroxyacid oxidase 1 [3]) | also measured |
| --- | --- | --- | --- | --- |
| O=Cc1ccc(-c2ccc(C(=O)O)c(O)c2)s1 | 1 | 28.7% | – | – |
| O=C(O)c1cc2cc(Br)ccc2cc1O | 0.99 | 42.3% | 39.9 µM | – |
| O=C(O)c1ccc(-c2cccs2)cc1O | 0.74 | 35.4% | 32.5 µM | – |
| COc1ccc(COc2ccc(-c3ccc(C(=O)O)c(O)c3)cc2)cc1 | 0.9 | 65% | 13.8 µM | – |
| N[C@@H](CCC(=O)Nc1ccc(O)c(C(=O)O)c1)C(=O)O | – | 7.8% | – | – |
| O=C(O)c1cc2ccccc2c(/N=N/c2c(O)cc(S(=O)(=O)O)c3ccccc23)c1O | 1.11 | 75.1% | – | – |
| O=C(O)c1cc(Oc2ccc([N+](=O)[O-])cc2)c2ccccc2c1O | 0.77 | 96.3% | 2.9 µM | – |
| O=C(O)c1cc(Sc2nnnn2-c2ccccc2)c2ccccc2c1O | 0.99 | 75.3% | 11.1 µM | – |
| CC(=O)c1ccc(-c2ccc(C(=O)O)c(O)c2)s1 | 0.89 | 28.1% | – | – |
| O=C(O)c1cc(-c2ccoc2)ccc1O | 0.89 | 26.6% | – | – |
| O=Cc1ccc(-c2cccc(C(=O)O)c2)o1 | 0.86 | 22.7% | – | – |
| O=C(O)c1ccc(-c2ccc(O)c(C(=O)O)c2)o1 | 0.68 | 0% | – | inhibition [4]: 30% |
| O=C(O)c1ccc(-c2ccc(C(=O)O)c(O)c2)o1 | – | 0% | – | – |
| O=Cc1ccc(-c2ccc(C(=O)O)c(O)c2)o1 | 0.88 | 82.8% | 34.5 µM | – |
| O=Cc1ccc(-c2ccc(O)c(C(=O)O)c2)s1 | 0.93 | 52.1% | 9.4 µM | – |
| O=C(O)c1cnc2cc(Cl)ccc2c1O | – | 24.8% | – | – |
| O=C(O)c1ccc(-c2ccncc2)cc1O | 0.88 | 22.7% | – | – |
| O=Cc1ccc(-c2ccc3cc(O)c(C(=O)O)cc3c2)o1 | – | 26.2% | – | – |
| O=C(O)c1cccc(F)c1O | – | 13.5% | – | – |
| O=C(O)c1cc([N+](=O)[O-])c(-c2ccco2)cc1O | 0.86 | 5.9% | – | – |
| O=C(O)c1cc(-c2ccsc2)ccc1O | 0.94 | 25.2% | – | – |
| O=C(O)c1cc(-c2cccs2)ccc1O | 0.82 | 30% | 39.5 µM | – |
| O=C(O)c1cc(-c2ccccc2COc2cc(F)cc(F)c2)ccc1O | 0.92 | 84.5% | 5.8 µM | – |
| O=C(O)c1ccc(-c2ccc(OCc3ccccc3)cc2)cc1O | 1.11 | 83.4% | 10.4 µM | – |
| O=C(O)c1cc(-c2ccc(CO)o2)ccc1O | 0.88 | 98% | 4.6 µM | – |
| Cc1ccc(-c2ccc(C(=O)O)c(O)c2)s1 | 0.95 | 28.7% | – | – |

| SMILES | fold change (FC) [1] | inhibition [2] | IC50 (2-Hydroxyacid oxidase 1 [3]) | also measured |
| --- | --- | --- | --- | --- |
| O=Cc1ccc(-c2ccc(O)cc2)o1 | 0.32 | 24.2% | – | – |
| O=C(O)c1cc2ccccc2c(/N=N/c2cc(C(F)(F)F)ccc2Cl)c1O | 0.91 | 47.4% | – | – |
| O=C(O)c1nnsc1Sc1ccc(Cl)cc1 | – | 34.8% | 43.5 µM | IC50 (2-Hydroxyacid oxidase 1 [5]): 43.5 µM; Ki (2-Hydroxyacid oxidase 1 [5]): 20.3 µM; EC50 (2-Hydroxyacid oxidase 1 [6]): 33 µM; Activity (Mus musculus): 30 - 50%; EC50 (2-Hydroxyacid oxidase 1 [7]): 25.3 µM; fold change (FC) [8]: 0.63; EC50 (2-Hydroxyacid oxidase 1 [9]): 34 µM |
| O=C(O)c1ccc(-c2ccco2)cc1O | 0.87 | 35.8% | 39.3 µM | – |
| O=C(O)c1ccc(-c2ccoc2)cc1O | 1.02 | 22.8% | – | – |
| Nc1ccc(C(=O)O)c(O)c1 | – | 14.9% | – | – |
| Nc1ccc(O)c(C(=O)O)c1 [MESALAMINE] | 0.88 | 71.9% | 7.8 µM | – |
| O=C(O)c1ccc(-c2ccsc2)cc1O | 0.99 | 41.4% | 21.6 µM | – |
| O=C(O)c1cc(-c2ccccc2COc2cccc(C(F)(F)F)c2)ccc1O | 0.68 | 96.2% | 3.5 µM | inhibition [4]: 30% |
| O=C(O)c1ccc(-c2ccc(O)cc2)cc1O | 0.82 | 61.3% | 13.5 µM | – |
| Cn1nccc1-c1ccc(C(=O)O)c(O)c1 | 0.93 | 16.2% | – | – |
| O=C(O)c1ccc(Cl)cc1O | – | 20.8% | – | – |
| COc1ccc(COc2ccc(-c3ccc(O)c(C(=O)O)c3)cc2)cc1 | 1.07 | 83.8% | 9.5 µM | – |
| COc1cc(-c2ccc(C=O)o2)ccc1C(=O)O | 0.82 | 0% | – | – |
| COc1cccc(-c2ccc(C(=O)O)c(O)c2)c1 | 0.83 | 50.9% | 19.5 µM | – |
| O=C(O)c1ccc(-c2ccccc2COc2cc(F)cc(F)c2)cc1O | 0.72 | 77.7% | 8.3 µM | – |
| Cc1ccc(/N=N/c2cc(C(=O)O)cc3ccccc23)c(S(=O)(=O)O)c1 | – | 1.5% | – | – |
| O=C(O)c1ccc(-c2ccc(CO)o2)cc1O | 0.88 | 85.7% | 7.9 µM | – |
| O=C(O)c1ccccc1O | – | 18.5% | – | – |
| CC(=O)c1ccc(O)c(C(=O)O)c1 | – | 22.1% | – | – |
| O=C(O)c1ccc(-c2ccccc2COc2cccc(C(F)(F)F)c2)cc1O | 0.62 | 98.6% | 4.4 µM | inhibition [4]: 30% |
| COC(=O)c1ccc(-c2ccc(C=O)o2)cc1OC | 0.9 | 17.5% | – | – |
| O=C(O)c1ccc(-c2ccc([N+](=O)[O-])cc2)cc1O | 0.91 | 41.9% | 19.7 µM | – |
| O=C(O)c1cc(-c2ccc(OCc3ccccc3)cc2)ccc1O | 0.8 | 70.9% | 14.8 µM | – |
| O=Cc1ccc(-c2ccc(C(=O)O)c(CO)c2)o1 | 0.98 | 0% | – | – |

Reference: ChEMBL document CHEMBL4229456, “Salicylic Acid Derivatives Inhibit Oxalate Production in Mouse Hepatocytes with Primary Hyperoxaluria Type 1” (J Med Chem, 2018)
